Converted amounts (≈) assume the structure as drawn.
Experiments:
Salmonella typhimurium = test: Antibacterial activity against Salmonella enterica subspecies enterica serotype typhimurium ATCC 14028 after 18 hrs; type: functional, Salmonella enterica subsp. enterica serovar Typhimurium; conditions: ATCC 14028, 18 h
Summary of the method: (§1)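 Broth microdilution in Nutrient Broth No. 2; stocks in ethanol diluted to 0.01–128 µg/ml (triclosan) or 0.25–256 µg/ml (glycosides). Overnight 37 °C NB2 cultures diluted 1 in 10^4 in saline and added to the dilutions. Incubation at 37 °C with agitation, OD read every 15 min; MIC is the lowest concentration preventing any OD rise after 18 h.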

[1] = Antibacterial activity against Salmonella enterica subspecies enterica serotype Dublin OCC 627 after 18 hrs; type: functional, Salmonella enterica subsp. enterica serovar Dublin; conditions: OCC 627, 18 h; summary of the method: as §1
Bacillus cereus = test: Antibacterial activity against Bacillus cereus ATCC 14579 after 18 hrs; type: functional; conditions: ATCC 14579, 18 h; summary of the method: as §1
Escherichia coli [2] = test: Antibacterial activity against Escherichia coli ATCC 11775 after 18 hrs; type: functional; summary of the method: as §1
Streptococcus agalactiae = test: Antibacterial activity against Streptococcus agalactiae OCC 182 after 18 hrs; type: functional; conditions: OCC 182, 18 h
Summary of the method: (§2)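 Broth microdilution in Nutrient Broth No. 2. Ethanol stocks were diluted in broth to 0.01–128 µg/ml for triclosan and 0.25–256 µg/ml for glycosides. Overnight 37°C NB2 cultures were diluted 1 in 10^4 in saline and added to the wells. Plates were incubated at 37°C with OD read every 15 min after agitation. MIC was the lowest concentration giving no OD increase at 18 h.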

Klebsiella aerogenes = test: Antibacterial activity against Enterobacter aerogenes ATCC 13048 after 18 hrs; type: functional; conditions: ATCC 13048, 18 h; summary of the method: as §1
Staphylococcus aureus [3] = test: Antibacterial activity against Staphylococcus aureus ATCC 6538P after 18 hrs; type: functional; summary of the method: as §1
[4] = tested on: Staphylococcus epidermidis; test: Antibacterial activity against Staphylococcus epidermidis 155 after 18 hrs; type: functional; conditions: Staphylococcus epidermidis, 155, 18 h; summary of the method: as §1
[5] = Antibacterial activity against Enterobacter cloacae ATCC 13047 after 18 hrs; type: functional, Enterobacter cloacae subsp. cloacae; conditions: ATCC 13047, 18 h; summary of the method: as §1
Bacillus subtilis = test: Antibacterial activity against Bacillus subtilis NCTC 10073 after 18 hrs; type: functional; conditions: NCTC 10073, 18 h; summary of the method: as §1
[6] = Antibacterial activity against Salmonella enterica subspecies enterica serotype Virchow NCTC 5742 after 18 hrs; type: functional, Salmonella enterica subsp. enterica serovar Virchow; conditions: NCTC 5742, 18 h; summary of the method: as §1
[7] = Antibacterial activity against Salmonella enterica subspecies enterica serotype Nottingham NCTC 7832 after 18 hrs; type: functional, Salmonella enterica subsp. enterica serovar Nottingham; conditions: NCTC 7832, 18 h; summary of the method: as §1
Staphylococcus aureus [8] = test: Antibacterial activity against Staphylococcus aureus ATCC 29213 after 18 hrs; type: functional; conditions: ATCC 29213, 18 h; summary of the method: as §1
Aeromonas hydrophila = test: Antibacterial activity against Aeromonas hydrophila OCC 778 after 18 hrs; type: functional; conditions: OCC 778, 18 h; summary of the method: as §1
Citrobacter freundii = test: Antibacterial activity against Citrobacter freundii OCC 851 after 18 hrs; type: functional; conditions: OCC 851, 18 h; summary of the method: as §1
Escherichia coli [9] = test: Antibacterial activity against Escherichia coli NCTC 13216 after 18 hrs; type: functional; conditions: NCTC 13216, 18 h; summary of the method: as §1
Staphylococcus aureus [10] = test: Antibacterial activity against Staphylococcus aureus ATCC 9144 after 18 hrs; type: functional; conditions: ATCC 9144, 18 h; summary of the method: as §1
Streptococcus pneumoniae [11] = test: Antibacterial activity against Streptococcus pneumoniae 6305 after 18 hrs; type: functional; conditions: Streptococcus pneumoniae, 6305, 18 h; summary of the method: as §2
Enterococcus faecalis = test: Antibacterial activity against Enterococcus faecalis ATCC 33186 after 18 hrs; type: functional; conditions: ATCC 33186, 18 h; summary of the method: as §1
Enterococcus faecium = test: Antibacterial activity against Enterococcus faecium ATCC 19434 after 18 hrs; type: functional; conditions: ATCC 19434, 18 h; summary of the method: as §1
[12] = Antibacterial activity against Salmonella enterica subspecies enterica serotype Arizonae OCC 706 after 18 hrs; type: functional, Salmonella enterica subsp. enterica serovar Arizonae; conditions: OCC 706, 18 h; summary of the method: as §1
Klebsiella pneumoniae = test: Antibacterial activity against Klebsiella pneumoniae ATCC 10031 after 18 hrs; type: functional; conditions: ATCC 10031, 18 h; summary of the method: as §1
[13] = Antibacterial activity against Salmonella enterica subspecies enterica serotype Poona NCTC 4840 after 18 hrs; type: functional, Salmonella enterica subsp. enterica serovar Poona; conditions: NCTC 4840, 18 h; summary of the method: as §1
Staphylococcus aureus [14] = test: Antibacterial activity against Staphylococcus aureus ATCC 25923 after 18 hrs; type: functional; conditions: ATCC 25923, 18 h; summary of the method: as §1
Pseudomonas aeruginosa = test: Antibacterial activity against Pseudomonas aeruginosa ATCC 27853 after 18 hrs; type: functional; conditions: ATCC 27853, 18 h; summary of the method: as §1
[15] = tested on: Salmonella enterica subsp. enterica serovar Abony; test: Antibacterial activity against Salmonella enterica subspecies enterica serotype Abony NCTC 6017 after 18 hrs; type: functional; conditions: NCTC 6017, 18 h; summary of the method: as §1
Staphylococcus aureus [16] = test: Antibacterial activity against Staphylococcus aureus OCC 104 after 18 hrs; type: functional; conditions: OCC 104, 18 h; summary of the method: as §1
Streptococcus pneumoniae [17] = test: Antibacterial activity against Streptococcus pneumoniae ATCC 49619 after 18 hrs; type: functional; conditions: ATCC 49619, 18 h; summary of the method: as §2

MIC (Salmonella typhimurium): 32 to 64 µg/mL (≈ 75.9 to 152 µM)
MIC [1]: 32 to 64 µg/mL (≈ 75.9 to 152 µM)
MIC (Bacillus cereus): 128 µg/mL (≈ 304 µM)
MIC (Escherichia coli [2]): 8 to 32 µg/mL (≈ 19 to 75.9 µM)
MIC (Streptococcus agalactiae): 128 µg/mL (≈ 304 µM)
MIC (Klebsiella aerogenes): 128 µg/mL (≈ 304 µM)
MIC (Staphylococcus aureus [3]): 4 to 8 µg/mL (≈ 9.49 to 19 µM)
MIC [4]: 8 to 16 µg/mL (≈ 19 to 37.9 µM)
MIC [5]: 16 µg/mL (≈ 37.9 µM)
MIC (Bacillus subtilis): 128 µg/mL (≈ 304 µM)
MIC [6]: 32 to 64 µg/mL (≈ 75.9 to 152 µM)
MIC [7]: 32 to 64 µg/mL (≈ 75.9 to 152 µM)
MIC (Staphylococcus aureus [8]): 4 to 8 µg/mL (≈ 9.49 to 19 µM)
MIC (Aeromonas hydrophila): > 256 µg/mL
MIC (Citrobacter freundii): 64 µg/mL (≈ 152 µM)
MIC (Escherichia coli [9]): 8 to 32 µg/mL (≈ 19 to 75.9 µM)
MIC (Staphylococcus aureus [10]): 4 to 8 µg/mL (≈ 9.49 to 19 µM)
MIC (Streptococcus pneumoniae [11]): 64 µg/mL (≈ 152 µM)
MIC (Enterococcus faecalis): 256 µg/mL (≈ 607 µM)
MIC (Enterococcus faecium): 256 µg/mL (≈ 607 µM)
MIC [12]: 32 to 64 µg/mL (≈ 75.9 to 152 µM)
MIC (Klebsiella pneumoniae): 4 µg/mL (≈ 9.49 µM)
MIC [13]: 32 to 64 µg/mL (≈ 75.9 to 152 µM)
MIC (Staphylococcus aureus [14]): 4 to 8 µg/mL (≈ 9.49 to 19 µM)
MIC (Pseudomonas aeruginosa): > 256 µg/mL
MIC [15]: 32 to 64 µg/mL (≈ 75.9 to 152 µM)
MIC (Staphylococcus aureus [16]): 4 to 8 µg/mL (≈ 9.49 to 19 µM)
MIC (Streptococcus pneumoniae [17]): 64 µg/mL (≈ 152 µM)
Compound: O[C@@H]1[C@H](Oc2cc(Cl)ccc2Oc2ccc(Cl)cc2Cl)OC[C@@H](O)[C@H]1O
